Data reported in ChEMBL document CHEMBL2177000, “Pharmacokinetic optimization of class-selective histone deacetylase inhibitors and identification of associated candidate predictive biomarkers of hepatocellular carcinoma tumor response” (J Med Chem, 2012).

Tests used:
[1] = Clearance in human liver microsomes at 1 uM incubated for 10 mins by LC-MS/MS method; assay type: ADME, Microsome
Procedure, shortened: (§1)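 Liver microsomes (human or mouse, 0.5 mg/mL) in 100 mM potassium phosphate pH 7.4 with 1 μM compound, prewarmed 10 min at 37 °C, started with NADPH (10 mM); stopped at 0, 3, 6, 9, 15, 30 min with ice-cold methanol containing tolbutamide internal standard; LC-MS/MS. Hepatic clearance (mL/min/kg) calculated from intrinsic clearance.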

[2] = biological target: Histone deacetylase (Homo sapiens) (UniProt Q13547+O15379+Q9UBN7+Q92769+Q9UQL6+Q8WUI4+Q9BY41+Q96DB2+P56524+Q9UKV0+Q969S8); assay: Inhibition of Class 1 histone deacetylase in human HeLa cells assessed as induction in p21 protein expression at 3 uM incubated for 16 hrs by luciferase reporter gene assay relative to HDAC inhibitor entinostat; assay type: cell-based; design: scale not given: the % may be the effect or the level left
[3] = Clearance in mouse liver microsomes at 1 uM incubated for 10 mins by LC-MS/MS method; assay type: ADME, Microsome; procedure, shortened: as §1

Row | Structure (SMILES) | CLhep predicted at 1 µM [1] | Activity [2] | CLhep predicted at 1 µM [3]
1 | Nc1ccccc1NC(=O)/C=C/c1ccc([C@H]2CN(Cc3ccccc3)C[C@@H]2C(=O)Nc2ccc(Cl)cc2)cc1 (racemic) | 3 mL/min/kg | 70% | 81 mL/min/kg
2 | CN1C[C@H](C(=O)Nc2ccc(Cl)cc2)[C@@H](c2ccc(/C=C/C(=O)Nc3ccccc3N)nc2)C1 (racemic) | 12 mL/min/kg | > 300% | 38 mL/min/kg
3 | CN1C[C@H](C(=O)Nc2ccc(Cl)cc2)[C@@H](c2cnc(/C=C/C(=O)Nc3ccccc3N)cn2)C1 (racemic) | 11 mL/min/kg | > 300% | 25 mL/min/kg
4 | CN1C[C@H](C(=O)Nc2ccc(F)c(Br)c2)[C@@H](c2ccc(/C=C/C(=O)Nc3ccccc3N)cc2)C1 (racemic) | 15 mL/min/kg | 200% | 43 mL/min/kg
5 | CN1C[C@H](C(=O)Nc2ccc(Cl)c(Cl)c2)[C@@H](c2ccc(/C=C/C(=O)Nc3ccccc3N)cc2)C1 (racemic) | 14 mL/min/kg | 160% | 36 mL/min/kg
6 | Cc1cc(NC(=O)[C@H]2CN(C)C[C@@H]2c2ccc(/C=C/C(=O)Nc3ccccc3N)cc2)ccc1Cl (racemic) | 15 mL/min/kg | 210% | 65 mL/min/kg
7 | CN1C[C@H](C(=O)Nc2ccc(F)cc2F)[C@@H](c2ccc(/C=C/C(=O)Nc3ccccc3N)cc2)C1 (racemic) | 12 mL/min/kg | 180% | 27 mL/min/kg
8 | CN1C[C@H](C(=O)Nc2ccc(Cl)cc2F)[C@@H](c2ccc(/C=C/C(=O)Nc3ccccc3N)cc2)C1 (racemic) | 11 mL/min/kg | 200% | 43 mL/min/kg
9 | Cc1ccc(NC(=O)[C@H]2CN(C)C[C@@H]2c2ccc(/C=C/C(=O)Nc3ccccc3N)cc2)cn1 (racemic) | 8 mL/min/kg | 130% | 57 mL/min/kg
10 | CCN1C[C@H](C(=O)Nc2ccc(Cl)cc2)[C@@H](c2ccc(/C=C/C(=O)Nc3ccccc3N)cc2)C1 (racemic) | 12 mL/min/kg | 170% | 35 mL/min/kg
11 | Nc1ccccc1NC(=O)/C=C/c1ccc([C@H]2CN(C3COC3)C[C@@H]2C(=O)Nc2ccc(Cl)cc2)cc1 (racemic) | 13 mL/min/kg | 90% | 42 mL/min/kg
12 | Nc1ccccc1NC(=O)/C=C/c1ccc([C@H]2CN(CCF)C[C@@H]2C(=O)Nc2ccc(Cl)cc2)cc1 (racemic) | 17 mL/min/kg | 180% | 51 mL/min/kg
13 | Nc1ccccc1NC(=O)/C=C/c1ccc([C@H]2CN(CC(F)F)C[C@@H]2C(=O)Nc2ccc(Cl)cc2)cc1 (racemic) | 16 mL/min/kg | 90% | 49 mL/min/kg
14 | Nc1ccccc1NC(=O)/C=C/c1ccc([C@H]2CN(CC(F)(F)F)C[C@@H]2C(=O)Nc2ccc(Cl)cc2)cc1 (racemic) | 15 mL/min/kg | 100% | 35 mL/min/kg
15 | COCCN1C[C@H](C(=O)Nc2ccc(Cl)cc2)[C@@H](c2ccc(/C=C/C(=O)Nc3ccccc3N)cc2)C1 (racemic) | 6 mL/min/kg | 250% | 72 mL/min/kg
16 | N#CCN1C[C@H](C(=O)Nc2ccc(Cl)cc2)[C@@H](c2ccc(/C=C/C(=O)Nc3ccccc3N)cc2)C1 (racemic) | 17 mL/min/kg | 190% | 51 mL/min/kg
17 | CCNC(=O)N1C[C@H](C(=O)Nc2ccc(Cl)cc2)[C@@H](c2ccc(/C=C/C(=O)Nc3ccccc3N)cc2)C1 (racemic) | 9 mL/min/kg | 40% | 25 mL/min/kg
18 | CCN(CC)C(=O)N1C[C@H](C(=O)Nc2ccc(Cl)cc2)[C@@H](c2ccc(/C=C/C(=O)Nc3ccccc3N)cc2)C1 (racemic) | 19 mL/min/kg | 90% | 83 mL/min/kg
19 | Nc1ccccc1NC(=O)/C=C/c1ccc([C@H]2CN(c3ncccn3)C[C@@H]2C(=O)Nc2ccc(Cl)cc2)cc1 (racemic) | 11 mL/min/kg | 120% | 44 mL/min/kg
20 | COc1ccc(NC(=O)[C@H]2CN(C)C[C@@H]2c2ccc(/C=C/C(=O)Nc3ccccc3N)cc2)cc1 (racemic) | 14 mL/min/kg | 170% | 54 mL/min/kg
21 | CN1C[C@H](C(=O)Nc2ccc(C#N)cc2)[C@@H](c2ccc(/C=C/C(=O)Nc3ccccc3N)cc2)C1 (racemic) | 1 mL/min/kg | 80% | 35 mL/min/kg
22 | CC(C)c1ccc(NC(=O)[C@H]2CN(C)C[C@@H]2c2ccc(/C=C/C(=O)Nc3ccccc3N)cc2)cc1 (racemic) | 10 mL/min/kg | 70% | 54 mL/min/kg
23 | CN1C[C@H](C(=O)Nc2ccc(C(F)(F)F)cc2)[C@@H](c2ccc(/C=C/C(=O)Nc3ccccc3N)cc2)C1 (racemic) | 6 mL/min/kg | 10% | 23 mL/min/kg
24 | COc1cccc(NC(=O)[C@H]2CN(C)C[C@@H]2c2ccc(/C=C/C(=O)Nc3ccccc3N)cc2)c1 (racemic) | 14 mL/min/kg | 170% | 65 mL/min/kg
25 | CN1C[C@H](C(=O)Nc2ccc(F)c(Cl)c2)[C@@H](c2ccc(/C=C/C(=O)Nc3ccccc3N)cc2)C1 (racemic) | 15 mL/min/kg | 180% | 34 mL/min/kg
26 | Cc1cc(NC(=O)[C@H]2CN(C)C[C@@H]2c2ccc(/C=C/C(=O)Nc3ccccc3N)cc2)ccc1F (racemic) | 15 mL/min/kg | 200% | 62 mL/min/kg

Results, then the molecule that gave them:

Row | CLhep predicted at 1 µM [1] | Activity [2] | CLhep predicted at 1 µM [3] | Structure (SMILES)
27 | 10 mL/min/kg | 80% | 41 mL/min/kg | CN1C[C@H](C(=O)Nc2cccnc2)[C@@H](c2ccc(/C=C/C(=O)Nc3ccccc3N)cc2)C1 (racemic)
28 | 8 mL/min/kg | 140% | 40 mL/min/kg | CN1C[C@H](C(=O)Nc2ccccn2)[C@@H](c2ccc(/C=C/C(=O)Nc3ccccc3N)cc2)C1 (racemic)
29 | 13 mL/min/kg | 150% | 31 mL/min/kg | CN1C[C@H](C(=O)Nc2ccc(Cl)cn2)[C@@H](c2ccc(/C=C/C(=O)Nc3ccccc3N)cc2)C1 (racemic)
30 | 8 mL/min/kg | 70% | 12 mL/min/kg | CC(C)NC(=O)[C@H]1CN(C)C[C@@H]1c1ccc(/C=C/C(=O)Nc2ccccc2N)cc1 (racemic)
31 | 10 mL/min/kg | 80% | 7 mL/min/kg | CN1C[C@H](C(=O)NC2CC2)[C@@H](c2ccc(/C=C/C(=O)Nc3ccccc3N)cc2)C1 (racemic)
32 | 9 mL/min/kg | 180% | 61 mL/min/kg | CN1C[C@H](C(=O)NC2CCCC2)[C@@H](c2ccc(/C=C/C(=O)Nc3ccccc3N)cc2)C1 (racemic)
33 | 9 mL/min/kg | 10% | 42 mL/min/kg | CN1C[C@H](C(=O)N2CCCCC2)[C@@H](c2ccc(/C=C/C(=O)Nc3ccccc3N)cc2)C1 (racemic)
34 | 7 mL/min/kg | 270% | 67 mL/min/kg | CN1C[C@H](C(=O)Nc2ccccc2)[C@@H](c2ccc(/C=C/C(=O)Nc3ccccc3N)cc2)C1 (racemic)
35 | 15 mL/min/kg | 260% | 62 mL/min/kg | Cc1ccc(NC(=O)[C@H]2CN(C)C[C@@H]2c2ccc(/C=C/C(=O)Nc3ccccc3N)cc2)cc1 (racemic)
36 | 12 mL/min/kg | 60% | 60 mL/min/kg | CN1C[C@H](C(=O)Nc2ccc(C3CC3)cc2)[C@@H](c2ccc(/C=C/C(=O)Nc3ccccc3N)cc2)C1 (racemic)
37 | 3 mL/min/kg | 40% | 16 mL/min/kg | CN1C[C@H](C(=O)Nc2ccc(Br)cc2)[C@@H](c2ccc(/C=C/C(=O)Nc3ccccc3N)cc2)C1 (racemic)
38 | 6 mL/min/kg | 190% | 56 mL/min/kg | CN1C[C@H](C(=O)Nc2cccc(F)c2)[C@@H](c2ccc(/C=C/C(=O)Nc3ccccc3N)cc2)C1 (racemic)
39 | 7 mL/min/kg | 230% | 58 mL/min/kg | CN1C[C@H](C(=O)Nc2cccc(Cl)c2)[C@@H](c2ccc(/C=C/C(=O)Nc3ccccc3N)cc2)C1 (racemic)
40 | 14 mL/min/kg | 350% | 74 mL/min/kg | Cc1cccc(NC(=O)[C@H]2CN(C)C[C@@H]2c2ccc(/C=C/C(=O)Nc3ccccc3N)cc2)c1 (racemic)
41 | 10 mL/min/kg | 170% | 67 mL/min/kg | CN1C[C@H](C(=O)Nc2ccccc2F)[C@@H](c2ccc(/C=C/C(=O)Nc3ccccc3N)cc2)C1 (racemic)
42 |  | 240% |  | CN1C[C@H](C(=O)Nc2ccc(Cl)cc2)[C@@H](c2ccc(/C=C/C(=O)Nc3ccccc3N)cc2)C1 (racemic)
43 |  | 50% |  | CN1C[C@H](C(=O)Nc2ccncc2)[C@@H](c2ccc(/C=C/C(=O)Nc3ccccc3N)cc2)C1 (racemic)
